Assay results published in ChEMBL document CHEMBL1811833, “Phenylimino-10H-anthracen-9-ones as novel antimicrotubule agents-synthesis, antiproliferative activity and inhibition of tubulin polymerization” (Bioorg Med Chem, 2011).
The source made the active and inactive calls. No cut-off for these calls is given here.

Assays:
K562 = test: Antiproliferative activity against human K562 cells after 48 hrs by hemocytometer; type: functional, cell-based; settings: K562, 48 h
Method in brief: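 K562 human erythroid leukemia cells were treated with drug for 48 h, and the cells were then counted directly with a hemocytometer. IC50 is the concentration giving 50% inhibition of cell growth. Values are means of at least three independent determinations.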

Tubulin [1] = target: T1, Tubulin (Sus scrofa, UniProt P02554+P02550); test: Inhibition of pig brain tubulin polymerization after 30 mins by turbidimetry analysis
[2] = Antiproliferative activity against rat LT12 cells after 48 hrs by XTT assay; type: functional, cell-based; settings: LT12, 48 h
[3] = Cell cycle arrest in human KB/HeLa cells assessed as accumulation of cells at G2/M phase after 24 hrs by flow cytometry; type: functional, cell-based
Method in brief: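 Sub-confluent KB/HeLa cells were exposed to a range of compound concentrations for 24 h. The cells were then permeabilized and stained with propidium iodide, and DNA content was measured by flow cytometry. The percentage of cells in G2/M was plotted against concentration, and EC50 is the concentration giving 50% of cells arrested in G2/M. At least two replicates were run, with nonlinear regression fitting.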

[4] = Cytotoxicity against human KB/HeLa cells after 48 hrs by XTT assay; type: functional, cell-based
Method in brief: (§1)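 Cells were exposed to test compound for 48 h and growth was read by XTT proliferation assay. Experiments were run in at least two replicates (n = 2). IC50 was calculated from dose–response curves by nonlinear regression.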

[5] = Cytotoxicity against non induced human RKOp27 cells after 48 hrs by XTT assay; type: functional, cell-based; settings: RKOp27, 48 h; method in brief: as §1
[6] = Antiproliferative activity against rat multiple drug-resistant LT12 cells after 48 hrs by XTT assay; type: functional, cell-based; settings: LT12, 48 h; method in brief: as §1
[7] = Cytotoxicity against ponasterone A-induced human RKOp27 cells with ectopic inducible expression of CDK inhibitor-kip1 after 48 hrs by XTT assay; type: functional, cell-based; settings: RKOp27, 48 h; method in brief: as §1
L1210 [8] = test: Antiproliferative activity against mouse VCR-resistant L1210 cells after 48 hrs by XTT assay; type: functional, cell-based; settings: L1210, 48 h; method in brief: as §1
Tubulin (Sus scrofa) = Tubulin (Sus scrofa) (UniProt P02554+P02550); test: Displacement of [3H]paclitaxel from biotinylated pig brain tubulin after 2 hrs by competitive scintillation proximity assay
SK-OV-3 = test: Cytotoxicity against human SKOV3 cells after 48 hrs by XTT assay; type: functional, cell-based; settings: SK-OV-3, 48 h; method in brief: as §1
P388 [9] = test: Antiproliferative activity against ADR-resistant mouse P388 cells after 48 hrs by XTT assay; type: functional, cell-based; settings: P388, 48 h; method in brief: as §1
SF-268 = test: Cytotoxicity against human SF268 cells after 48 hrs by XTT assay; type: functional, cell-based; settings: SF-268, 48 h; method in brief: as §1
NCI-H460 = test: Cytotoxicity against human NCI-H460 cells after 48 hrs by XTT assay; type: functional, cell-based; settings: NCI-H460, 48 h; method in brief: as §1
P388 [10] = test: Antiproliferative activity against mouse P388 cells after 48 hrs by XTT proliferation assay; type: functional, cell-based; settings: P388, 48 h; method in brief: as §1
L1210 [11] = test: Antiproliferative activity against mouse L1210 cells after 48 hrs by XTT assay; type: functional, cell-based; settings: L1210, 48 h; method in brief: as §1
Tubulin [12] = target: T1, Tubulin; test: Displacement of [3H]colchicine from biotinylated pig brain tubulin after 2 hrs by competitive scintillation proximity assay

## COc1ccc(OC)c(NN=C2c3ccccc3C(=O)c3ccccc32)c1
K562
  IC50: > 80000 nM
Tubulin [1]
  IC50: > 10000 nM

## COc1cc(N=C2c3ccccc3C(=O)c3ccccc32)cc(OC)c1OC
K562
  IC50: > 30000 nM
Tubulin [1]
  IC50: > 10000 nM

## COC(=O)Nc1nc2cc(C(=O)c3cccs3)ccc2[nH]1 [NOCODAZOLE]
[2]
  IC50: 40 nM
[3]
  EC50: 91 nM
[4]
  IC50: 140 nM
[5]
  IC50: 110 nM
[6]
  IC50: 70 nM
[7]
  IC50: > 10000 nM

## COc1cc(N=C2c3ccccc3C(=O)c3ccccc32)cc(OC)c1
K562
  IC50: 730 nM
Tubulin [1]
  IC50: 1600 nM

## O=C1c2ccccc2C(=Nc2ccc3c(c2)OCO3)c2ccccc21
K562
  IC50: 2670 nM

## COc1ccc(N=C2c3ccccc3C(=O)c3ccccc32)cc1OC
K562
  IC50: 9300 nM
Tubulin [1]
  IC50: 3600 nM

## CC[C@]1(O)C[C@@H]2CN(CCc3c([nH]c4ccccc34)[C@@](C(=O)OC)(c3cc4c(cc3OC)N(C)[C@H]3[C@@](O)(C(N)=O)[C@H](O)[C@]5(CC)C=CCN6CC[C@]43[C@@H]65)C2)C1 [VINDESINE]
[2]
  IC50: 1 nM
L1210 [8]
  IC50: > 5000 nM
[6]
  IC50: 260 nM

## O=C1c2ccccc2C(=Nc2ccccc2)c2ccccc21
K562
  IC50: 6800 nM
Tubulin [1]
  IC50: 1450 nM

## COc1ccc(N=C2c3ccccc3C(=O)c3ccccc32)cc1O
Tubulin (Sus scrofa)
  Activity: inactive
SK-OV-3
  IC50: 160 nM
[2]
  IC50: 180 nM
[3]
  EC50: 359 nM
[4]
  IC50: 220 nM
[5]
  IC50: 170 nM
P388 [9]
  IC50: 230 nM
SF-268
  IC50: 340 nM
NCI-H460
  IC50: 210 nM
P388 [10]
  IC50: 230 nM
L1210 [11]
  IC50: 290 nM
L1210 [8]
  IC50: 220 nM
[6]
  IC50: 140 nM
K562
  IC50: 130 nM
Tubulin [12]
  IC50: 1100 nM
Tubulin [1]
  IC50: 440 nM
[7]
  IC50: > 9000 nM

## COc1ccc(N=C2c3cccc(Cl)c3C(=O)c3c(Cl)cccc32)cc1
K562
  IC50: 520 nM

## COc1ccc(N=C2c3ccccc3C(=O)c3ccccc32)cc1
K562
  IC50: 680 nM
Tubulin [1]
  IC50: 1900 nM

## O=C1c2ccccc2C(=NNc2ccccc2)c2ccccc21
Tubulin [1]
  IC50: > 10000 nM

## CC(=O)O[C@H]1C(=O)[C@@]2(C)[C@H]([C@H](OC(=O)c3ccccc3)[C@]3(O)C[C@H](OC(=O)[C@H](O)[C@@H](NC(=O)c4ccccc4)c4ccccc4)C(C)=C1C3(C)C)[C@]1(OC(C)=O)CO[C@@H]1C[C@@H]2O [PACLITAXEL]
[3]
  EC50: 49 nM
[4]
  IC50: 10 nM
[5]
  IC50: 10 nM
P388 [9]
  IC50: > 5000 nM
L1210 [8]
  IC50: > 5000 nM
[6]
  IC50: 400 nM
[7]
  IC50: > 3000 nM

## CC[C@]1(O)C[C@H]2CN(CCc3c([nH]c4ccccc34)[C@@](C(=O)OC)(c3cc4c(cc3OC)N(C=O)[C@H]3[C@@](O)(C(=O)OC)[C@H](OC(C)=O)[C@]5(CC)C=CCN6CC[C@]43[C@@H]65)C2)C1 [VINCRISTINE]
[3]
  EC50: 2.4 nM

## COc1cccc(NN=C2c3ccccc3C(=O)c3ccccc32)c1
K562
  IC50: 9000 nM
Tubulin [1]
  IC50: > 10000 nM

## COc1cc(NN=C2c3ccccc3C(=O)c3ccccc32)cc(OC)c1OC
K562
  IC50: 2740 nM
Tubulin [1]
  IC50: > 10000 nM

## COc1ccc(OC)c(N=C2c3ccccc3C(=O)c3ccccc32)c1
K562
  IC50: 870 nM

## COc1ccc(N=C2c3ccccc3C(=O)c3ccccc32)c(OC)c1
K562
  IC50: 3400 nM
Tubulin [1]
  IC50: 1600 nM

## COc1ccc(NN=C2c3ccccc3C(=O)c3ccccc32)cc1
K562
  IC50: 8410 nM
Tubulin [1]
  IC50: > 10000 nM

## COc1ccc(N=C2c3cccc(Cl)c3C(=O)c3c(Cl)cccc32)cc1O
Tubulin (Sus scrofa)
  Activity: inactive
SK-OV-3
  IC50: 100 nM
[2]
  IC50: 310 nM
[3]
  EC50: 121 nM
[4]
  IC50: 150 nM
[5]
  IC50: 160 nM
P388 [9]
  IC50: 300 nM
SF-268
  IC50: 150 nM
NCI-H460
  IC50: 180 nM
P388 [10]
  IC50: 230 nM
L1210 [11]
  IC50: 190 nM
L1210 [8]
  IC50: 190 nM
[6]
  IC50: 160 nM
K562
  IC50: 110 nM
Tubulin [12]
  IC50: 2600 nM
Tubulin [1]
  IC50: 1110 nM
[7]
  IC50: > 9000 nM

## COc1cc2c(c(OC)c1OC)-c1ccc(OC)c(=O)cc1[C@@H](NC(C)=O)CC2 [COLCHICINE]
[3]
  EC50: 14 nM
[4]
  IC50: 30 nM
[5]
  IC50: 20 nM
[7]
  IC50: > 10000 nM
